Assay results of several laboratories.
Protocols differ between the studies behind these lines.
Read-out: cell growth or viability

SMILES	cell line	assay	conditions	endpoint	value
COc1cc2c(cc1O)[C@@H](Cc1ccc(O)cc1)[N+](C)(C)CC2	Huh-7	MTT	–	CC50	> 318 µM
COc1ccc(CCN2CCC(Nc3nc4ccccc4n3Cc3ccc(F)cc3)CC2)cc1	HepG2	resazurin	50 µM, 24 h	viability	20%
O=C(NCCc1c[nH]c2ccc(F)cc12)c1cc2[nH]ccc2cc1Cl	HEK-293T	–	100 µM, 24 h	viability	< 50%
CCOP(=O)(OCC)[C@@H]1C[C@H](n2cc(Cn3ccc(=O)[nH]c3=O)nn2)ON1C (racemic)	human T-lymphocyte	–	72 h	CC50	> 250 µM
COc1cc2c(cc1OCc1ccccc1F)C1Cc3c(n(CO)c4ccccc34)CN1CC2 (stereo not drawn)	HepG2	–	20 µM, 24 h	viability	83.6%
CCOP(=O)(OCC)[C@@H]1C[C@@H](n2cc(Cn3cc(C)c(=O)[nH]c3=O)nn2)ON1C (racemic)	human T-lymphocyte	–	72 h	CC50	> 250 µM
CCCCCCn1c(-c2cccc(Cl)c2)n[nH]c1=S	HepG2	resazurin	100 µM, 24 h	viability	75%
NC1CCC(CC2CCC(NC(=O)c3cc4[nH]ccc4cc3Cl)CC2)CC1 (stereo not drawn)	HEK-293T	–	100 µM, 24 h	viability	< 50%
CC[C@@H](C)[C@H](N)C(=O)N1Cc2ccccc2C1	HEK-293T	ATP luminescence	60 µM	viability	73%
CCOP(=O)(OCC)[C@@H]1C[C@@H](n2cc(-c3ccc(F)cc3F)nn2)ON1C (racemic)	human T-lymphocyte	–	72 h	CC50	≥ 250 µM
N[C@@H](CC(=O)N1CCN(C(c2ccc(F)cc2)c2ccc(F)cc2)CC1)C(=O)N1Cc2ccccc2C1	HEK-293T	ATP luminescence	60 µM	viability	41%
COc1ccc2c(c1)c1c(n2CO)CN2CCc3cc(OC)c(OCc4ccc(F)cc4)cc3C2C1 (stereo not drawn)	HepG2	–	10 µM, 24 h	viability	104%
